Experiments:
Assay type in all cases: functional, organism-based
[1] = system: Human immunodeficiency virus 1; test: Potency evaluated against NNRTI-Resistant HIV-1 strain Val106Ala
Outline: (§1)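 Test compound dilutions in microtiter wells; HIV added at 200-250 CCID50/well and MT4 cells at 3 × 10^4 cells/well (final). Incubated 5 days at 37 °C, 5% CO2. Cytopathic effect of replicating virus read by MTT tetrazolium colorimetry. EC50 is the dose achieving 50% infection.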

[2] = system: Human immunodeficiency virus 1; test: Potency evaluated against NNRTI-Resistant HIV-1 strain Tyr181Cys; outline: as §1
[3] = system: Human immunodeficiency virus 1; test: Potency evaluated against NNRTI-Resistant HIV-1 strain Lys103Asn; outline: as §1
[4] = system: Human immunodeficiency virus 1; test: Potency evaluated against NNRTI-Resistant HIV-1 strain Tyr188Leu; outline: as §1
[5] = system: Human immunodeficiency virus 1; test: Potency evaluated against wild type HIV-1 strain IIIB; outline: as §1
[6] = system: Human immunodeficiency virus 1; test: Potency evaluated against NNRTI-Resistant HIV-1 strain Gly190Ala; outline: as §1
[7] = system: Human immunodeficiency virus 1; test: Potency evaluated against NNRTI-Resistant HIV-1 strain Leu100Ile; outline: as §1

| Structure (SMILES) | EC50 [1] [nM] | EC50 [2] [nM] | EC50 [3] [nM] | EC50 [4] [nM] | EC50 [5] [nM] | EC50 [6] [nM] | EC50 [7] [nM] |
| --- | --- | --- | --- | --- | --- | --- | --- |
| N#Cc1ccc(NC(=S)NC(=N)Cc2c(Cl)cccc2Cl)cc1 | 382 | 511 | 589 | 318 | 3 | 2 | 513 |
| N#Cc1ccc(Nc2nc(N)nc(Cc3c(Cl)cccc3Cl)n2)cc1 | 26 | 277 | 41 | 431 | 2 | 1 | 293 |
| N#Cc1ccc(Nc2nc(N)nc(Cc3c(Cl)ccc4[nH]ccc34)n2)cc1 | 63 | 250 | 63 | 1000 | 3 | 3 | 1000 |
| N#Cc1ccc(Nc2nc(N)nc(Oc3c(Cl)cccc3Cl)n2)cc1 | 100 | 250 | 79 | 320 | 3 |  | 320 |
| Cc1cc(C#N)cc(C)c1Oc1nc(Nc2ccc(C#N)cc2)nc(CO)c1Br | 2 | 6 | 4 | 6 | 4 | 1 | 2 |
| CC(=O)c1ccc(C)cc1N[C@@H](C(N)=O)c1c(Br)cccc1Br [(R)-LOVIRIDE] | 1000 | 15800 | 1260 | 50100 | 5 | 2510 | 50 |
| Cc1cc(C)c(Nc2ccnc(Nc3ccc(C#N)cc3)n2)c(C)c1 [DAPIVIRINE] | 3 | 8 | 4 | 40 | 1 | 1 | 16 |
| CC(C)Nc1cccnc1N1CCN(C(=O)c2cc3cc(NS(C)(=O)=O)ccc3[nH]2)CC1 [DELAVIRDINE] | 2240 | 1340 | 1700 | 178 | 16 | 38 | 3470 |
| Cc1cc(C#N)cc(C)c1Oc1nc(Nc2ccc(C#N)cc2)nc(N)c1Br [ETRAVIRINE] | 2 | 6 | […] | 3 | 20 | […] | 3 |
| Cc1ccnc2c1NC(=O)c1cccnc1N2C1CC1 [NEVIRAPINE] | 2410 | 5350 | 2470 | > 100000 | 85 | 3460 | 638 |

Reference: ChEMBL document CHEMBL1148309, “Roles of conformational and positional adaptability in structure-based design of TMC125-R165335 (etravirine) and related non-nucleoside reverse transcriptase inhibitors that are highly potent and effective against wild-type and drug-resistant HIV-1 variants” (J Med Chem, 2004)
